# Screening results as filed in PubChem.
# Most compounds without a hit are left out; they make up all but 3.7% or so of the library.
# RAM inhibit: blocks the yeast RAM network. S. cerevisiae dse1pr::URA3 reporter, 5-FOA growth OD615, 2 d; analog-sensitive cbk1-as2 kinase mutant strain. inhibition, % at 50 µM. 190,000 tested, 1.8% active. AID 868;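 active = inhibition above a set limit, 3 SD over mean compound inhibition, cut at about 8.4% in these data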;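 note: 0% = DMSO-only wells with no growth and 100% = 10 µM 1-NA-PP1 full growth; inhibition rescues growth on 5-FOA so higher OD means more RAM inhibition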
# Yeast life ext: extends the lifespan of yeast; S. cerevisiae growth with nicotinamide, OD615; deaD strain in restrictive glucose medium; 130,000 tested, 0.68% active; inhibition of the nicotinamide effect, % at 10 µM;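 active = inhibition above a set limit, placed 3 SD over the median of all compounds, cut at about 26% in these data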;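 note: 0% = nicotinamide-treated wells and 100% = cells grown without nicotinamide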
#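 Test system: DeaD-strain S. cerevisiae / Buffer or medium: restrictive glucose medium / Also added: nicotinamide 1.5 mM / Doses: one concentration, 10 µM, DMSO 0.25% / Schedule: 48 h at 30 °C / Signal: OD615 measurement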
# Yeast growth inh: chemicals that inhibit yeast BB579 growth in restrictive medium (lifespan-shortening candidates). S. cerevisiae BB579 growth, OD615, 48 h. inhibition, % at 10 µM. 140,000 tested, 0.51% active;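 active = inhibition above a set limit, 3 SD over the mean compound inhibition, cut at about 44% in these data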
#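 System: DeaD yeast strain BB579; buffer or medium: CSMM-D dextrose restrictive medium; technique: OD at 615 nm; schedule: 4 h cell preincubation, 48 h compound exposure, 30 °C humidified; doses: single 10 µM dose; controls: amphotericin B 10 µg/mL, positive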
# Efa HMGR inh: inhibitors of class II HMG-CoA reductase from Enterococcus faecalis | AID 1066 | 190,000 tested, 0.41% active | inhibition, % at 10 µM | purified E. faecalis HMGR, NADPH absorbance 340 nm kinetic;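 active = inhibition above a set limit, the median over all tested compounds plus 3 SD, cut at about 9.5% in these data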;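 note: enzyme runs in reverse so mevalonate oxidation gives rising NADPH absorbance; 0% = complete reaction with DMSO and 100% = background rate lacking mevalonate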
# INS promoter inh: TRM-6 insulin promoter activity inhibition | 130,000 tested, 0.9% active | inhibition, % at 2 µM | TRM-6 cells, insulin promoter-eGFP reporter, imaging; reporter expression induced with tamoxifen;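 active = inhibition above the mean plus 3 SD, with well images judged a real hit on visual review, cut at about 60% in these data, passing the limit was not always enough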
# Active calls of the source: *; . = no result shown.
SMILES,RAM inhibit,Yeast life ext,Yeast growth inh,Efa HMGR inh,INS promoter inh
Cc1sc2nc[nH]c(=S)c2c1-c1ccccc1,1.3,.,.,-4.6,.
CCCC(=O)Nc1ccc(Cl)c(NC(=S)NC(=O)c2ccco2)c1,6.2,0.5,3.2,-11.1,.
CCn1c(COc2ccc(=O)n(-c3ccccc3)n2)n[nH]c1=S,-0.7,.,.,-4.6,.
COc1ccc(C2=NCC(CSc3nnnn3C)S2)cc1 (stereo not given),1.9,-2.7,-26.8,-0.2,-35.7
COc1ccc(N)c2c1C(=O)c1ccccc1C2=O,-0.1,-8.9,70.6*,1.4,.
C=C(C)COc1ccc(-c2[nH]ncc2Oc2cccc(OC)c2)c(O)c1,4.0,-30.8,75.2*,3.0,-35.7
COc1ccc(S(=O)(=O)NNC(N)=S)cc1,3.6,.,.,-9.2,.
CCOC(=O)N1CCN(C(=O)CN(c2ccc3c(c2)OCO3)S(C)(=O)=O)CC1,1.4,-10.7,7.7,-2.9,79.0*
Cc1ccc(C(=O)NNC(=O)C2CCCN(c3ncccn3)C2)cc1 (stereo not given),-0.1,-14.9,6.4,-1.9,21.4
O=C(NCc1ccccc1Cl)c1cc([N+](=O)[O-])ccc1Cl,1.4,.,.,18.7*,.
Cc1ccc(O)c(N=Cc2cc(Cc3ccccc3)cc([N+](=O)[O-])c2O)c1,-0.1,.,.,1.9,.
C=CCOc1c(Br)cc(CNc2nccs2)cc1OC,1.6,.,-57.3,14.1*,-31.6
Cc1cc2c(cc(C(=O)O)n2C)s1,-1.1,-7.5,56.5*,-2.0,.
CC(C)(C)C(=O)Nc1ccc(S(=O)(=O)c2ccc(NC(=O)C(C)(C)C)cc2)cc1,3.0,-5.9,-2.2,-3.9,75.0*
Cc1cccc(C(=O)c2cnc3ccccc3c2-c2ccccc2)c1,9.9*,18.2,-10.8,3.6,-13.0
Nc1nc(CSc2ccc(Cl)cc2)nc(N2CCCCC2)n1,9.0*,.,.,-1.1,-20.0
COc1ccc(-c2nc3ccccc3[nH]2)cc1,0.9,-14.4,-4.3,-7.0,94.4*
COCCN=c1scc(-c2cccs2)n1/N=C/c1ccc(O)c(O)c1O,9.6*,-0.8,-35.5,-8.4,.
O=C(NCc1ccccn1)c1ccc(CNS(=O)(=O)c2ccc(F)cc2)cc1,2.8,4.8,-8.4,-0.5,37.5
COc1ccc(OC)c(Cc2nnc(CCC(=O)NCc3ccsc3)o2)c1,0.0,.,.,9.7*,.
O=C(OCC(=O)N1CCCc2ccccc21)c1cncc(Br)c1,0.2,-1.8,-25.2,2.9,.
CCN(CC)S(=O)(=O)c1cc(C(=O)OCC(=O)Nc2cccc(S(=O)(=O)N(C)C)c2)ccc1F,9.2*,.,.,2.9,.
Cc1ccc(C(=O)N2CCN(C(=O)c3ccco3)CC2)cc1NC(=O)c1ccco1,1.0,.,.,-0.8,-5.3
CC1CCN(CCOc2ccc(OCc3ccccc3)cc2)CC1,-0.2,4.8,1.2,-4.2,-17.2
O=C(CCSc1ccccc1Cl)Nc1cccc([N+](=O)[O-])c1,8.9*,-5.9,-60.2,-0.2,6.2
SMILES,RAM inhibit,Yeast life ext,Yeast growth inh,Efa HMGR inh,INS promoter inh
C/C(=N\NC(=O)C1=NNC(=O)C1C)c1cccs1 (stereo not given),1.5,.,.,-1.6,26.7
COc1ccc(-n2cccc2/C=C2\C(=N)N3N=C(C(C)C)SC3=NC2=O)cc1,11.1*,.,.,-4.1,-25.0
Cc1c(Cl)c([N+](=O)[O-])nn1CC(=O)N1CCN(Cc2ccccc2)CC1,0.9,.,.,-0.1,.
CCCCN(C(=S)Nc1cccc(C)c1C)c1c(N)n(CCC)c(=O)[nH]c1=O,1.6,.,.,-17.5,.
COc1ccc(/C=N/NC(=O)CSc2nnc(CCCc3ccc(OC)c(C)c3)o2)cc1,10.3*,-0.8,-37.4,4.0,34.3
CCCCCCC1CC(=O)NC(=S)N1 (stereo not given),-0.2,.,.,-1.6,-26.7
CCc1ccc(/C=C/C(=O)c2cc(Br)ccc(=O)c2O)cc1,5.1,-10.0,88.6*,-1.2,-2.9
O=[N+]([O-])c1ccccc1OCc1nc(-c2cccs2)no1,2.2,.,.,4.0,-8.3
CCOC(=O)c1sc(NC(=O)c2cccc(S(=O)(=O)N(CC)CC)c2)cc1C,10.5*,-8.9,-8.3,-5.2,.
CC(C(=O)O)c1ccc(N2Cc3ccccc3C2=O)cc1 (stereo not given),0.1,3.9,-31.3,-1.6,-31.8
C=CCNc1nc(S(=O)Cc2ccc(C)cc2)nc2c1CCCC2 (stereo not given),-0.2,.,.,-4.9,73.3*
CCOc1ccccc1N1CCN(Cc2cccc(OC)c2O)CC1,0.1,-5.9,-40.9,3.0,-20.0
O=C(Nc1ccc([N+](=O)[O-])cc1)Nc1nc(-c2ccc(Cl)s2)cs1,2.3,3.6,-32.1,-2.6,77.8*
CC(C)Nc1nc(NC(C)C)nc(N(C)C#N)n1,-0.1,-1.1,-35.0,0.0,77.4*
Cc1c(NC(=S)NC(NC(=O)C(C)(C)C)C(Cl)(Cl)Cl)c(=O)n(-c2ccccc2)n1C (stereo not given),-0.1,-2.4,-9.2,0.6,.
CCn1c(C)cc(/C=C2/SC(=S)NC2=O)c1C,5.4,-2.1,-56.9,2.8,.
COC(=O)c1ccc(SCc2cnc(Cl)s2)cc1,0.9,-24.8,-20.7,0.3,.
Cc1nc2c(=O)n(C)c(=O)n(C)c2nc1Cl,0.7,75.1*,5.4,-4.2,17.9
COc1ccc(S(=O)(=O)N2CCN(c3cccc(C)c3C)CC2)cc1,8.4*,-8.9,-37.4,-0.2,.
Fc1ccc(/C=N/Nc2ncnc3nc[nH]c23)cc1F,-0.8,-3.6,4.5,-0.9,60.0*
CCCCNC(=S)N(C)/N=C/c1sc(N2CCCCC2)nc1-c1cccs1,9.9*,-5.2,-19.7,-0.1,-17.9
CCOC(=O)c1c(N)sc(C(O)(C(F)(F)F)C(F)(F)F)c1-c1ccc(F)cc1,-1.8,-11.8,48.2*,-1.4,-22.2
CCOc1ccc(NC(=O)CNC(=O)c2ccc(OC)c(OC)c2)cc1,8.8*,2.7,-27.2,1.4,-7.7
Cc1cc(=O)[nH]c(N/N=C/c2c(C)nn(-c3ccccc3)c2C)n1,3.9,.,.,5.3,.
Cc1ccc(Nc2nnc(-c3ccncc3)s2)c(Br)c1,-1.3,-8.6,-7.6,-7.7,.
O=C(NNC1=NC2(CCCC2)Cc2ccccc21)c1ccncc1,0.4,.,.,-0.9,-6.2
Cc1ccc(SCCc2ccc(C)nc2)cc1,0.4,-2.2,4.3,-1.5,52.9
COc1ccc(OC)c(Nc2nc(-c3ccccc3O)nc3ccccc23)c1,9.7*,.,.,-2.1,.
O=C(Nc1ccc(F)cc1)c1ccc(CSc2ccccc2)o1,-0.1,-8.7,-13.5,-9.2,.
